Bioassay records (PubChem)
Hits are enriched below; roughly 3.1% of the tested compounds scored in any of these assays.
Lipid droplet = inhibitors of hepatocyte lipid droplet formation, primary screen, imaging, high-throughput imaging, BODIPY stain | inhibition, % at 6.5 µM | AML12 mouse hepatocytes, oleate lipid droplets | 0.4% of 240,000 active;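 active = lipid droplet intensity inhibited by at least 50%, with more than 500 cells counted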
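System: AML12 hepatocytes (mouse). Probe or stimulus: oleic acid at 100 µM to induce lipid droplet formation. Times: overnight treatment with compound plus oleate. Detection: Image-based BODIPY and DAPI two-channel analysis. Evaluation: percent inhibition of filter-corrected integrated lipid droplet intensity per well.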
aDG glyco up = activators of alpha-DG glycosylation, primary screen, uHTS, Pro5-aDG cells, AlphaScreen; activation, % at 10 µM; 0.22% of 360,000 active; AID 624168, 2012; alpha-DG glycosylation AlphaScreen (IIH6); 0% Pro5, 100% B10-LARGE cell signal;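 active = activation of at least 8% versus controls, or a plate z-score of at least 8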;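 also: Pro5 are CHO cells carrying HIG-tagged alpha-DG that lacks glycosylation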
MPTP inh = mitochondrial permeability transition pore inhibitors, primary screen, biochemical, isolated mouse mitochondria, absorbance | inhibition, % at 10 µM | Ca2+ swelling absorbance, 30 min | AID 602449, 2012 | 1.4% of 360,000 active;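 active = inhibition of 50% or more, scaled per plate between neutral and stimulator controls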;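 also: 0% = DMSO wells given calcium and 100% = 1 mM EGTA wells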
V-ATPase pH = regulators of yeast V-ATPase proton pumping, primary screen, pHLuorin cytosolic pH fluorescence; response, % at 10 µM; 0.37% of 350,000 active; S. cerevisiae; in the data active = response mostly above about 7.3%, no sharp cut-off; inactive = mostly below about 5.4%; also: actives read high
ADAM17 inh = ADAM17 inhibitors, primary screen, biochemical, QFRET | Disintegrin and metalloproteinase domain-containing protein 17 (Homo sapiens), P78536 | recombinant ADAM17, EDANS/DABCYL FRET peptide cleavage | inhibition, % at 6.95 µM | 0.83% of 370,000 active;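 active = inhibition above the mean of compounds lying between control limits plus 3 SD, set per campaign, cut at about 8.5% in these data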;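 also: 0% = DMSO-only wells as the low control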
Target sequence (P78536 215-824 limits assumed): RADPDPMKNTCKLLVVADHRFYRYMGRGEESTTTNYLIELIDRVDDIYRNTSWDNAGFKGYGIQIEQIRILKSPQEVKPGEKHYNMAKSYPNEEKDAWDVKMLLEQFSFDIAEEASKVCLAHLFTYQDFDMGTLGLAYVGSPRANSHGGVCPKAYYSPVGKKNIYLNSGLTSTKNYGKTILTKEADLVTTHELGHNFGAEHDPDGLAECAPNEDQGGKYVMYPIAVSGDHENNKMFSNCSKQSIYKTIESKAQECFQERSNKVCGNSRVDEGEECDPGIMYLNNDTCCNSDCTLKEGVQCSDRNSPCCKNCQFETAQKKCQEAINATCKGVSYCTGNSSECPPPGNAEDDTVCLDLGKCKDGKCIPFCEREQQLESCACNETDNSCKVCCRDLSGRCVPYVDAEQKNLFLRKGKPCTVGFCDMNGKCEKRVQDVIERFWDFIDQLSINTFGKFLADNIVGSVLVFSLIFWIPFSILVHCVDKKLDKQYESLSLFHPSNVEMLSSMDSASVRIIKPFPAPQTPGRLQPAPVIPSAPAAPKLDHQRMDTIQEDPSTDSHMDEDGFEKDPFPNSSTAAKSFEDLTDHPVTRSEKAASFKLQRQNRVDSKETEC
ADAM10 inh = human ADAM10 inhibitors, primary screen, biochemical, QFRET, HTS | 0.62% of 370,000 active | inhibition, % at 7 µM | recombinant ADAM10, EDANS/DABCYL FRET peptide cleavage, 3 h;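 active = inhibition above a per-campaign cutoff equal to the mean of compounds falling between control-based bounds plus 3 SD, cut at about 20% in these data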;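 also: 0% = DMSO wells while the 100% control is not disclosed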
MPTP counter = fluorescence retest of MPTP screen hits in isolated mitochondria, single concentration; 78% of 5,000 active; inhibition, % at 10 µM; shares compounds with MPTP inh; membrane potential, Rhodamine 123 fluorescence; in the data active = inhibition above about 22%;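 also: 0% = DMSO vehicle and 100% = positive control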
MPTP abs DR = mitochondrial permeability transition pore inhibitors, dose response, biochemical, absorbance, uHTS hits; 58% of 780 active; AID 651561, 2012; shares compounds with MPTP inh; IC50, µM; isolated mitochondria swelling; in the data active = IC50 below about 20 µM
MPTP cs DR = fluorescent counter-screen in isolated mitochondria, dose response, counter-screen for MPTP inhibitor project, biochemical, fluorescence, uHTS hits | AID 651564, 2012 | IC50, µM | isolated mitochondria counterscreen, fluorescence read-out | 49% of 780 active | shares compounds with MPTP inh; in the data active = IC50 below about 80 µM
Starred values were filed as active, the others as inactive; i = inactive; nt = no result given.

SMILES	Lipid droplet	aDG glyco up	MPTP inh	V-ATPase pH	ADAM17 inh	ADAM10 inh	MPTP counter	others
Cc1c(C)c2cccnc2c2ncccc12	nt	0.8	0.3	-2.0	nt	nt	nt
Cc1ccc2nc(-c3cccc(Br)c3)cc(C(=O)NC3=NCCS3)c2c1	-39.5	-0.3	1.2	-2.7	-2.0	3.0	nt
COc1cccc(C(=O)Nc2nnc(S(=O)(=O)N(C)Cc3ccc(F)cc3)s2)c1	5.9	-0.3	56.4*	1.2	-0.3	6.3	80.0*
CCOC(=O)CSc1nnc(NCC(=O)OC(C)C)c(=O)[nH]1	-0.3	-0.1	62.9*	1.9	-0.3	7.4	-2.3	MPTP abs DR=>100;MPTP cs DR=>80
COC(=O)c1cc(NC(=O)c2cc(-c3ccc(C(F)(F)F)cc3)oc2C(F)(F)F)ccc1N1CCOCC1	33.1	0.5	88.2*	4.8	-5.2	-0.3	68.5*
CCOC(=O)c1ccc(NC(=O)CSc2nc3ncccc3[nH]2)cc1	6.7	0.4	7.9	-0.8	-1.5	2.9	nt
Cn1nc(C(C)(C)C)cc1NC(=O)Nc1cc(Cl)cc(Cl)c1	-2.0	0.4	84.4*	-0.1	0.5	4.8	73.2*
COc1cc(OC)cc(C(=O)O/N=C(\N)c2ccccn2)c1	21.9	0.2	1.1	-2.1	-2.7	-15.5	nt
Cc1ccccc1-c1nn(-c2ccc(F)cc2F)cc1CNCC(C)O (stereo unspecified)	-2.1	-0.2	-0.7	-0.6	-2.3	4.0	nt
CCCCN1/C(=C/c2cccc[n+]2C)Sc2cc(NC(C)=O)ccc21	-2.6	-0.1	-0.5	-0.1	-1.2	6.9	nt
CCOC(=O)c1ccc(NC(=O)CCc2nc(-c3cccc(C)c3)no2)cc1	-17.9	1.6	85.1*	0.1	5.3	2.6	91.1*
O=C(NCCCN1CCC(Cc2ccccc2)CC1)C1CCN(S(=O)(=O)N2CCOCC2)CC1	nt	-0.2	87.8*	3.7	-4.1	0.1	5.0	MPTP abs DR=i;MPTP cs DR=60.9*
COC(=O)C1CN(Cc2cn(CCC3OCCO3)nn2)CCS(=O)(=O)N1Cc1ccccc1 (stereo unspecified)	nt	nt	nt	nt	-7.1	-9.4	nt
O=C(CCS(=O)(=O)c1cc2c(cc1Br)CCN2C(=O)C1CC1)N1CCN(c2ccccn2)CC1	nt	nt	nt	nt	-0.5	-1.3	nt
Cc1cccc(NC(=O)c2cccc3c2-c2ccccc2C3=O)c1C	nt	nt	nt	nt	1.5	-4.4	nt
CC(=O)N1C[C@@H](c2c[nH]c3ccccc23)C=C[C@H]1C(=O)NS(=O)(=O)c1ccc(C)cc1	nt	nt	nt	nt	-7.7	-13.9	nt
O=C(CSc1nnc(-c2ccco2)n1-c1ccc(Cl)cc1)Nc1ccccc1-c1ccccc1	nt	nt	nt	nt	4.0	4.3	nt
Fc1ccccc1-c1n[nH]c(=S)n1N=Cc1cccc(OCc2ccccc2)c1	nt	nt	nt	nt	6.3	10.8	nt
c1ccc(-c2nn(Cc3ncco3)c3ccccc23)cc1	nt	nt	nt	nt	-0.2	5.7	nt
Cc1ccc(NC(=O)CSc2ncnc3ccccc23)cc1S(=O)(=O)N1CCCCC1	-2.8	0.9	78.7*	3.4	3.0	-9.5	71.3*
C[C@H]1C(=O)CC[C@@]23CCCN2C(=O)CCC[C@@H]13	nt	nt	nt	nt	-8.1	-8.1	nt
c1ccc2c(c1)oc1c(N3CCN(Cc4ccc5c(c4)OCO5)CC3)ncnc12	-4.5	1.1	86.1*	-0.8	-1.4	5.5	77.3*
COc1ccc(CNC(=O)COC(=O)CCCOc2ccc(Cl)cc2Cl)cc1	0.0	0.0	-3.5	-2.3	2.9	10.0	nt
CC1CCCN(c2ccc(C(=O)Nc3ccc4c(c3)OCO4)cc2[N+](=O)[O-])C1 (stereo unspecified)	9.3	0.0	57.6*	1.6	6.2	18.6	42.7*
CCCCCCCCCn1c2c(c(=N)c3c1CCC3)CCCC2	-160.8	0.3	103.6*	0.5	nt	nt	101.2*
SMILES	Lipid droplet	aDG glyco up	MPTP inh	V-ATPase pH	ADAM17 inh	ADAM10 inh	MPTP counter	others
Cc1ccccc1CN1CCN(CC(=O)NCCCN2CCN(c3ccc(F)cc3)CC2)C1=O	nt	0.3	55.7*	5.7	4.1	11.4	18.3
O=C(NCc1ccccc1)O[C@H]1CC[C@@]23CCCN2C(=O)CCC[C@H]3C1	nt	nt	nt	nt	-2.0	-1.3	nt
O=C(CSc1ncnc2scc(-c3ccccc3)c12)Nc1ccc(C(=O)O)cc1	-0.5	-0.1	1.8	2.8	-4.4	3.4	nt
CCOC(=O)c1ccc(NC(=S)NC2CCCC2)cc1	2.2	0.2	95.1*	-5.1	1.3	5.9	95.8*
CCN(CC)CC(=O)Nc1ccc2c(c1)Nc1ccccc1CC2	nt	2.5	84.0*	-4.8	-3.4	-1.1	-3.7	MPTP abs DR=10.5*;MPTP cs DR=66.3*
O=C(Nc1ccccc1)Nc1ccc(Cl)nc1Cl	nt	0.0	73.2*	7.3	-0.5	0.7	88.4*
c1ccc(-c2ccc(CNc3nc(-c4ccccn4)nnc3-c3ccccc3)cc2)cc1	nt	nt	nt	nt	5.2	13.8	nt
N#Cc1ccccc1NC(=O)C1SC(=Nc2ccccc2)C(C(=O)Nc2ccc(Cl)cc2)=C1N (stereo unspecified)	-41.6	0.2	61.7*	5.4	16.4*	37.1*	65.0*
Fc1ccc(NC(=S)SCc2ccc3c(c2)OCO3)cc1F	nt	0.0	76.0*	-4.2	0.5	1.4	94.4*
Cn1c(=O)c2[nH]c(COc3ccc(C(C)(C)C)cc3)nc2n(C)c1=O	4.4	1.9	95.9*	1.7	nt	nt	70.1*
O=C(Nc1cccc(-c2cccc(F)c2)c1)C1CCN(C2CCC2)CC1	-6.0	3.1	64.5*	-1.8	-2.8	2.6	-8.3	MPTP abs DR=7.74*;MPTP cs DR=58.3*
Cc1nc2c(OCc3ccc(Cl)cc3Cl)cccn2c1N(C)Cc1cccs1	nt	1.3	71.5*	nt	-5.7	-8.1	87.2*
Cn1c(SCC2CCC2)nnc1-c1ccco1	nt	nt	nt	nt	0.9	-1.4	nt
O=c1c(Cc2ccccc2)c(O)c2cccc3c4c(n1c23)CCCC4	-2.1	0.0	66.0*	-2.5	-32.7	-129.1	79.6*
CC(C)(C)C1=CC(=Nc2ccccc2N)C=C(C(C)(C)C)C1=O	-20.1	-0.5	38.1	1.6	-2.5	-10.9	nt
CCOC(=O)Cc1nnc2c(Nc3ccc(C)cc3)nc3nonc3n12	17.9	0.0	11.8	5.8	-8.5	10.5	nt
CCOC(=O)c1ccc(NC(=S)NCCC2=CCCCC2)cc1	2.0	0.8	76.7*	0.3	6.7	12.2	85.9*
O=C(NC(=S)Nc1ccccc1N1CCOCC1)c1ccccc1F	22.7	-0.1	1.0	2.1	4.6	0.8	nt
